Rows were chosen to be rich in hits. Some 3.1% of all compounds tested hit in one or more screens of this group.
SIRT5 block: SIRT5 desuccinylase inhibitors, primary screen, biochemical, fluorescence imaging, single point, set 5 | Purified SirT5, succinyl-peptide AMC, trypsin-coupled fluorescence | hit rate 1.1% among 330,000 | inhibition, % at 15 µM | NAD-dependent protein deacylase sirtuin-5, mitochondrial (Homo sapiens), Q9NXA8; in the data active means inhibition above about 15%
Target sequence (Q9NXA8 whole entry, looked up): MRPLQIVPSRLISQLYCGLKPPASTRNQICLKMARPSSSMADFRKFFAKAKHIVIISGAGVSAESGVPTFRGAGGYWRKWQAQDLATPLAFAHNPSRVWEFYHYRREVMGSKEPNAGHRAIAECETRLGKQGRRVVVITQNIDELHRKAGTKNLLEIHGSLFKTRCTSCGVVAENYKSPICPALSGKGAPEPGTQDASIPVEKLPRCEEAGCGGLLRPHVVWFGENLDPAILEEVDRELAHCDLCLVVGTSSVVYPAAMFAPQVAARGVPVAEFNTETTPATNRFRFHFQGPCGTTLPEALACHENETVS
S100A4 inh HTS: inhibitors of S100A4-myosin IIA peptide binding, primary screen, biochemical, fluorescence polarization, TAMRA-MyoIIA peptide; inhibition, % at 10.7 µM; AID 652163, 2013; Protein S100-A4 (Homo sapiens), P26447; hit rate 0.14% among 360,000;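 active means mean inhibition of at least 70% across replicates, with every replicate also reaching that level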
Target sequence (P26447 whole entry, looked up): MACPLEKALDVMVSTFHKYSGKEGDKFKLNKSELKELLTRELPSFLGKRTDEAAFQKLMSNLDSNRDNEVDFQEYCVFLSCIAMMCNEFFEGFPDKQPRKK
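Material: S100A4 monomer protein | Medium: HEPES pH 7.2 with CaCl2, KCl, NaCl, DTT, Triton | Reagent: Labelled myosin peptide probe, 5 nM | Doses: One dose per compound | Times: 5 min incubation before reading | Benchmarks: Neutral control DMSO, positive control TFP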
rRNA inh HTS: reduced GFP signal of wild-type E. coli, primary screen, bacterial rRNA inhibitor project, GFP/RFP fluorescence, OD600, single point. hit rate 1.6% among 350,000. GFP signal change (wild-type ribosome), % (concentration not given with the values). E. coli WT GFP vs humanized-ribosome RFP mutants, 24 h; stronger effect = lower value; DMSO median 0, no signal -100;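 active means significant combined selectivity score with lowered wild-type GFP, culture density cut under 30%, mutant RFP and density less affected; inactive means any of these conditions unmet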
CFTR F508del cor: F508del CFTR correction, initial screen, CFBE line, single point; CFBE cells, YFP halide quenching; stimulated with forskolin plus potentiator P3; % fluorescence drop versus neutral controls; activity (quench increase), % at 7.58 µM; hit rate 0.36% among 350,000; AID 720511, 2013;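 active means mean added fluorescence quench of at least 8% versus neutral control, with both replicates also reaching 8%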;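 further: cells transiently co-express mutant CFTR-F508del with the halide-sensitive YFP; corrector assay measuring rescue of mutant channel to the surface after 24 h compound exposure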
ERAP1 inh: human ERAP1 aminopeptidase inhibitors, primary screen, biochemical, single point, plate reader. recombinant ERAP1, Leu-AMC fluorescence, 60 min. AID 652197, 2013. inhibition, % at 10.7 µM. hit rate 0.15% among 340,000. Endoplasmic reticulum aminopeptidase 1 (Homo sapiens), Q9NZ08;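 active means mean replicate inhibition of at least 30%, or all replicates individually reaching that 30% level; inactive means mean below 30% and not every replicate reaching it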;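 further: 0% = neutral control wells and 100% = L-leucinethiol positive control wells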
* = called active by the depositor; x = not tested or not shown; + = active, no number; ! = a repeat was not active.

SMILES | SIRT5 block | S100A4 inh HTS | rRNA inh HTS | CFTR F508del cor | ERAP1 inh
NC(=NC(=O)c1ccc(Cl)cc1)N1N=CCC1c1ccccc1 (stereo unspecified) | 16* | 0 | 1 | 1 | 4
COc1ccc(C2C(C(=O)c3ccccc3)N3c4ccccc4C=CC3C2[N+](=O)[O-])cc1 (stereo unspecified) | -1 | -8 | -18 | 23* | 6
C[C@H](NC(=O)C[C@H]1C=C[C@H](NC(=O)C2CC2)[C@@H](CO)O1)c1ccccc1 | -5 | 0 | 1 | 0 | -1
Cc1c(C(=O)NCCSCc2ccc(F)cc2)cnn1-c1ccc(Cl)cc1 | -5 | 2 | -38* | 0 | 5
Cc1ccc(NC(=O)COC(=O)c2cccnc2Cl)cc1S(=O)(=O)N1CCOCC1 | -3 | -4 | -25* | -2 | -1
C[C@@H]1CN([C@H](C)CO)S(=O)(=O)c2ccc(C#Cc3ccc(F)cc3)cc2O[C@@H]1CN(C)C(=O)NC1CCCCC1 | 19* | -23 | -3 | 5 | 1
Cc1cccc(C(=O)N/N=C2\CS(=O)(=O)N(C)c3ccsc32)c1 | -7 | -2 | 6 | 4 | -5
Oc1ccc2ccccc2c1CNc1ccccc1 | -1 | 17 | -13* | 2 | -3
O=C1CNC[C@@H]2[C@H](c3ccc(C4=CCCCC4)cc3)[C@@H](CO)N12 | -3 | 9 | -1 | 2 | 0
Cc1cc(OCC(=O)OCC(=O)NCc2cccs2)ccc1Cl | -2 | 1 | -4 | 2 | 0
O=S(=O)(O)c1cccc(N=Nc2c(O)ccc3ccccc23)c1 | 3 | -35 | -33* | 0 | 19
CSc1nsc(NN)n1 | -2 | -2 | -33* | 0 | 1
C[C@@H]1CN([C@@H](C)CO)C(=O)Cc2cc(NC(=O)Nc3ccc4c(c3)OCO4)ccc2O[C@H]1CN(C)CC1CCCCC1 | 9 | -17 | -4 | 1 | 1
Cc1cc(C)c(C#N)c(Sc2nc(C)c([N+](=O)[O-])c(C)c2C#N)n1 | x | 4 | 9 | -1 | -2
COc1cccc2c1C(=O)c1c(O)c3c(c(O)c1C2=O)CC(O)(C(C)=O)CC3OC1CC(O)C(O)C(C)O1 (stereo unspecified) | x | + | x | 19* | 32*
Nc1ccccc1C(=O)N=Nc1[nH]c(N)c2ccccc12 | 18* | -1 | -17 | 1 | 2
O=C(O)c1ccccc1Nc1ccc(OC(F)F)cc1 | 8 | -2 | -16* | -2 | -2
CCN(Cc1ccccc1)c1ccc(/C=N/N2CCOCC2)cc1 | -1 | -9 | -22* | 0 | -5
NC(=NCc1ccco1)NC(=O)c1ccc(Cl)cc1 | -12 | -2 | -25* | 2 | -4
Cc1ccc(Nc2nc(CSc3nnc(-c4cccnc4)n3-c3ccccc3F)cs2)cc1 | -1 | -7 | 0 | 8.6* | -2
C[C@H]1CN([C@@H](C)CO)C(=O)c2cc(NC(=O)C3CCCCC3)ccc2O[C@@H]1CN(C)Cc1ccc(C(=O)O)cc1 | -4 | -4 | -2 | 0 | 0
C[C@@H]1CN([C@H](C)CO)C(=O)c2c(c3ccccc3n2C)-c2ccccc2CO[C@@H]1CN(C)S(=O)(=O)c1ccc(Cl)cc1 | 19* | 12 | 4 | 2 | 2
CSc1ncnc2c1ncn2CCCNCc1ccccc1 | -2 | -2 | 11 | 3 | 0
COc1cccc(-c2ccc3c(c2)[C@@H]2[C@@H](CCN2S(=O)(=O)c2ccccc2C)[C@H](CO)N3C)c1 | 7 | 4 | 1 | 2 | -3
N#Cc1nc(-c2ccco2)oc1NCCCN1CCOCC1 | -3 | -12 | 9 | 0 | 2
SMILES | SIRT5 block | S100A4 inh HTS | rRNA inh HTS | CFTR F508del cor | ERAP1 inh
CC(=O)N1CCN(c2ccc(NCc3ccc(F)cc3)cc2)CC1 | x | -7 | -1 | 0 | -1
CCCNC(=O)N(C)C[C@H]1Oc2cc(-c3ccc(C)cc3)ccc2S(=O)(=O)N([C@H](C)CO)C[C@H]1C | -3 | 3 | 0 | 0 | -2
C[C@@H]1CN([C@@H](C)CO)S(=O)(=O)c2ccc(/C=C/c3ccccc3)cc2O[C@@H]1CN(C)C(=O)Nc1ccc(F)cc1 | 17* | -11 | 2 | 1 | 1
C(=N\Nc1nc2ccccc2[nH]1)/c1cccc2nccnc12 | -1 | 0 | -31* | x | 5
C[C@@H]1CCCCO[C@H](CN(C)Cc2ccccc2)[C@@H](C)CN([C@H](C)CO)C(=O)c2cc(NC(=O)C3CCCCC3)ccc2O1 | 1 | -28 | 10 | 1 | -2
CNC[C@@H]1Oc2ccc(NS(=O)(=O)c3cccs3)cc2C(=O)N([C@@H](C)CO)C[C@@H]1C | 5 | -1 | 2 | 0 | 4
Cc1cccc(Nc2nnc(SCC(=O)c3c(N)n(C4CC4)c(=O)[nH]c3=O)s2)c1 | 16* | -11 | 20 | 0 | 2
COc1ccccc1-c1ccc2c(c1)O[C@@H](CN(C)S(=O)(=O)c1ccccc1)[C@H](C)CN([C@H](C)CO)S2(=O)=O | 19* | -1 | 1 | -1 | 0

Source: PubChem
